NR2E3 ag-1: agonists of human nuclear receptor NR2E3; Q9Y5X4; GST-NR2E3/biotin-RetCOR TR-FRET, 1536-well; inhibition of corepressor binding, % at 4.78 µM; 320,000 compounds, 0.12% hits;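 active = percent inhibition above the cutoff of mean plus 3 SD of all tested compounds, set per screening campaign, cut at about 20% in these data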;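 also: 0% = DMSO wells and 100% = biotin wells as full block of FRET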
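System: GST-tagged NR2E3 plus biotinylated RetCOR corepressor; Amount: 1.35 nM GST-tagged NR2E3 final; Dosing: single nominal compound dose of 4.8 µM; Schedule: 5 h incubation at 4 °C; Technique: TR-FRET with europium anti-GST and streptavidin-D2, 340 nm excitation; Controls: biotin wells as high control, 0.6% DMSO wells as low control.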
Jurkat NFkB inh: inhibitors of the PMA/ionomycin-induced NF-kB reporter in Jurkat cells; PMA/ionomycin-induced NF-kB luciferase reporter, luminescence; inhibition, % at 4 µM; 330,000 compounds, 0.53% hits; in the data active = inhibition above about 50%
NR2E3 ag-2: agonists of human NR2E3 nuclear receptor | Q9Y5X4 | CHO-S Gal4-NCOR/VP16-NR2E3 two-hybrid, luciferase | inhibition of corepressor binding, % at 3.98 µM | 360,000 compounds, 0.35% hits | AID 602229;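 active = inhibition above the mean of all tested compounds plus 3 SD, cut at about 70% in these data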;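 also: 0% = DMSO with NR2E3 transfected cells and 100% = cells lacking NR2E3 construct; higher means lower luciferase signal from less NR2E3 corepressor binding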
Gli-Sufu block: Gli-Sufu pathway antagonism; 340,000 compounds, 0.74% hits; inhibition, % at 5 µM; Sufu-KO-LIGHT fibroblasts, Gli luciferase reporter luminescence;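 active = inhibition above about 55%, limit read from the data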;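 also: 0% = DMSO-treated cells and 100% = wells with medium but no cells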
697 NFkB inh: lowers PMA/ionomycin-induced NF-kB signal in 697 B cells; 330,000 compounds, 0.33% hits; 697 B-cell NF-kB luciferase reporter, 16 h; inhibition, % at 4 µM; AID 435022; in the data active = inhibition above about 35%
GalR3 antagonist: human GalR3 antagonism; HEK293 GalR3-CNG cAMP membrane potential fluorescence; galR3 body fused to GalR1 C-terminus; inhibition, % at 3 µM; 360,000 compounds, 0.44% hits; AID 651719;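 active = inhibition above the screen-wide average plus 3 SD, cut at about 13% in these data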;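 also: forskolin and galanin both at EC90 stimulate the cells; cAMP rise reported by CNG channel membrane potential dye signal; 0% = forskolin plus galanin with DMSO and 100% = forskolin alone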
Target sequence (O60755 1-299 limits assumed): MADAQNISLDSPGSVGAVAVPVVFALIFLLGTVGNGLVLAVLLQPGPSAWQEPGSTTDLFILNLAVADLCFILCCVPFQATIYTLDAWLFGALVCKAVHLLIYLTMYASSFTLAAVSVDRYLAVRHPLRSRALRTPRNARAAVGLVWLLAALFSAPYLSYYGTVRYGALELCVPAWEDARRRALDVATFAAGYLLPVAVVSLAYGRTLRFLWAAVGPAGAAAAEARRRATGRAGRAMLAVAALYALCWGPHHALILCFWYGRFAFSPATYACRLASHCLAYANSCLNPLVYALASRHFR
Jurkat NFkB conf: inhibitors of the PMA/ionomycin-induced NF-kB reporter in Jurkat cells, retest; AID 435020; shares compounds with Jurkat NFkB inh; inhibition, % at 4 µM; 2,700 compounds, 27% hits; Jurkat NF-kB luciferase, 16 h;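 active = inhibition reaching about 45% at 4 µM in either replicate, limit read from the data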;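 also: plate controls were PMA/ionomycin stimulated DMSO wells for no effect and unstimulated DMSO wells for full effect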
697 NFkB conf: inhibitors of the PMA/ionomycin-induced NF-kB reporter in 697 B cells, retest; shares compounds with 697 NFkB inh; 697 B-cell NF-kB luciferase, 16 h; inhibition, % at 4 µM; 2,000 compounds, 35% hits; AID 449746; in the data active = inhibition mostly above about 28%, no sharp cut-off; inactive = mostly below about 22%
Gli-Sufu confirm: Gli-SUFU antagonism confirmation, single concentration | Sufu-KO-LIGHT cells, Gli luciferase reporter, luminescence | inhibition, % at 5 µM | 2,500 compounds, 40% hits | AID 602428 | shares compounds with Gli-Sufu block;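 active = mean inhibition at 5 µM reaching about 45%, limit read from the data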;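 also: plate controls were DMSO-treated cells for no effect and wells lacking cells for full effect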
Gli cytotox: cytotoxicity counter-screen for Gli-SUFU antagonists; shares compounds with Gli-Sufu block; Sufu-KO-LIGHT cells cytotoxicity, ATP luminescence; cytotoxicity, % at 5 µM; 2,500 compounds, 32% hits; AID 651994;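 active = mean cytotoxicity at 5 µM above about 25%, limit read from the data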;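 also: cells exposed to compound overnight for roughly 16 to 18 hours; plate controls were DMSO wells with cells for no effect and medium without cells for full effect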
Wnt3a cs: inhibits Wnt3a reporter, counter-screen for Gli-SUFU antagonists | shares compounds with Gli-Sufu block | AID 651995 | 2,500 compounds, 20% hits | inhibition, % at 6.25 µM | Wnt-LIGHT cells, Wnt3a-driven luciferase reporter, luminescence;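 active = mean inhibition above about 25%, limit read from the data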
* marks the source's active call; other numbers are inactive results. The list is not random: actives were taken first. Their share in the collection is about 1.8%.

What do the screens show for `COc1ccccc1N=C(C)C1=C(O)CC(c2ccccc2)CC1=O` (configuration not stated)?
NR2E3 ag-1: 1; Jurkat NFkB inh: 69*; NR2E3 ag-2: -50; Gli-Sufu block: 56*; 697 NFkB inh: 9; GalR3 antagonist: -2; Jurkat NFkB conf: 42; Gli-Sufu confirm: 54*; Gli cytotox: 63*; Wnt3a cs: -35

Results for CCOc1ccc(N(CC(=O)Nc2ccccc2OCC)S(=O)(=O)c2c(C)noc2C)cc1 ?
NR2E3 ag-1: -2; Jurkat NFkB inh: 57*; NR2E3 ag-2: 12; Gli-Sufu block: 53; 697 NFkB inh: -25; GalR3 antagonist: -3; Jurkat NFkB conf: 62*; Gli-Sufu confirm: 63*; Gli cytotox: 52*; Wnt3a cs: 47*

How did COc1cc(C2C(C#N)=C(N)Oc3cc4c(cc32)OCO4)cc(OC)c1OC (configuration not stated) do in these assays?
NR2E3 ag-1: 2; Jurkat NFkB inh: 77*; NR2E3 ag-2: -36; Gli-Sufu block: 58*; 697 NFkB inh: -140; GalR3 antagonist: 0; Jurkat NFkB conf: 46; Gli-Sufu confirm: 56*; Gli cytotox: 51*; Wnt3a cs: 4

Results for Cc1cc(N2CCC(C)CC2)nc(NCc2ccccc2)n1 ?
NR2E3 ag-1: -3; Jurkat NFkB inh: 53*; NR2E3 ag-2: 8; Gli-Sufu block: 52; 697 NFkB inh: -28; GalR3 antagonist: -8; Jurkat NFkB conf: 4; Gli-Sufu confirm: 22; Gli cytotox: 31*; Wnt3a cs: -17

Results for C[C@@H]1C=CCCO[C@]12C(=O)N(Cc1ccccc1C(F)(F)F)c1ccccc12 ?
GalR3 antagonist: -5

What do the screens show for `O=C(c1ccccc1)c1cc([N+](=O)[O-])ccc1N1CCOCC1`?
NR2E3 ag-1: 0; Jurkat NFkB inh: 51*; NR2E3 ag-2: -6; Gli-Sufu block: 50; 697 NFkB inh: -8; GalR3 antagonist: 1; Jurkat NFkB conf: 49*; Gli-Sufu confirm: 56*; Gli cytotox: 53*; Wnt3a cs: -42

Results for Cc1ccc(-c2cc(-c3ccc(F)cc3)n[nH]2)c(O)c1 ?
Jurkat NFkB inh: -165; NR2E3 ag-2: -153; Gli-Sufu block: -70; 697 NFkB inh: -270; GalR3 antagonist: -6; Jurkat NFkB conf: -125; 697 NFkB conf: -278

What do the screens show for `O=C(N/N=C/c1ccc(O)cc1)c1[nH]c2ccc(Br)cc2c1-c1ccccc1`?
NR2E3 ag-1: 5; Jurkat NFkB inh: 60*; NR2E3 ag-2: 42; Gli-Sufu block: 63*; 697 NFkB inh: -3; GalR3 antagonist: 2; Jurkat NFkB conf: 31; Gli-Sufu confirm: 63*; Gli cytotox: 72*; Wnt3a cs: 17

What do the screens show for `COc1cccc2c1C(CO)N1C(C#N)C3CC(C(=O)O)C(C1C2)N3C` (configuration not stated)?
NR2E3 ag-1: 4; Jurkat NFkB inh: 97*; NR2E3 ag-2: 67; Gli-Sufu block: -20; 697 NFkB inh: 104*; GalR3 antagonist: 0; Jurkat NFkB conf: 96*; 697 NFkB conf: 102*

Results for Cc1cc(N2CCN(c3ccc(C(F)(F)F)cc3[N+](=O)[O-])CC2)c2ccccc2n1 ?
NR2E3 ag-1: 5; Jurkat NFkB inh: -2; NR2E3 ag-2: 10; Gli-Sufu block: 52; 697 NFkB inh: -81; GalR3 antagonist: -13; Gli-Sufu confirm: 34; Gli cytotox: 19; Wnt3a cs: -53

Source: PubChem (several laboratories)
